ChEMBL document CHEMBL1124743, “Development of a novel series of (2-quinolinylmethoxy)phenyl-containing compounds as high-affinity leukotriene receptor antagonists. 1. Initial structure-activity relationships” (J Med Chem, 1990)
pKi: −log10 of the molar value. Activity calls are given as the source filed them. The rule behind the calls is not given here.

What was measured:
[1] = biological target: T1, Cysteinyl leukotriene receptor 1 (Cavia porcellus, UniProt Q2NNR5); test: Binding affinity against Cysteinyl leukotriene D4 receptor from guinea pig lung was determined using [3H]LTD4 (0.2 nM)
T1 sequence (Q2NNR5 whole entry): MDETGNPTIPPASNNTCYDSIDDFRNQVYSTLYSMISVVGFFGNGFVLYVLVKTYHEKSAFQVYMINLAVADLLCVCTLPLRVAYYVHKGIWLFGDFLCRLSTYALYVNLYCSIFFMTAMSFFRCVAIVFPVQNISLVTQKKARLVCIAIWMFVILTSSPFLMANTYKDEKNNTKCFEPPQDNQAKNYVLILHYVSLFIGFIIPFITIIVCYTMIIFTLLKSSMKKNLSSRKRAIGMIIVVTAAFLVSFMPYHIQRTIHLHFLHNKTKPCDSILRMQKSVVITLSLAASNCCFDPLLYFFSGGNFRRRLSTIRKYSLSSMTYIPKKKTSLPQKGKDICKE
Procedure, shortened: (§1)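 Membranes from guinea pig lung were incubated with 0.2 nM [3H]LTD4. Ki was derived from an IC50 read graphically, using at least four compound concentrations run in duplicate. Single-concentration values are % inhibition of specific binding at the stated concentration. Results are mean ± SEM with N separate experiments.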

Cavia porcellus [2] = organism: Cavia porcellus; test: Oral activity expressed as percent inhibition in leukotriene mediated anaphylaxis assay in guinea pig at 30 uM; type: functional; settings: in the assay text read “30 mg/kg” for “30 uM”
Procedure, shortened: (§2)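 Immunized guinea pigs were pretreated with pyrilamine, propranolol and indomethacin, given compound orally, then challenged with aerosolized ovalbumin. Mortality was the end point. ED50 was determined graphically from at least three doses with at least six animals per dose. Other values are % inhibition at the indicated mg/kg dose.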

[3] = biological target: Cysteinyl leukotriene receptor (Cavia porcellus); test: Inhibition of the spasmogenic activity of LTD4 in guinea pig parenchymal strips.
Cavia porcellus [4] = organism: Cavia porcellus; test: Oral activity expressed as effective dose in LTD4-induced wheal assay in guinea pig; type: functional
Procedure, shortened: (§3)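 Guinea pigs received compound orally 60 min before intradermal LTD4 challenge, and wheal formation was scored. ED50 came from linear regression over at least three doses, with at least five animals per point. Other values are % inhibition at the indicated mg/kg dose.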

[5] = system: Cysteinyl leukotriene receptor (Cavia porcellus); test: inhibition of the spasmogenic activity of LTD4 in guinea pig parenchymal strips at 10 uM.
[6] = biological target: T2, Cysteinyl leukotriene receptor 1 (Cavia porcellus) (UniProt Q2NNR5); test: Binding affinity at 10 uM against Cysteinyl leukotriene D4 receptor from guinea pig lung by [3H]LTD4 (0.2 nM) displacement.; procedure, shortened: as §1
T2 sequence (whole entry): T1 sequence (Q2NNR5 whole entry)

Cavia porcellus [7] = organism: Cavia porcellus; test: Oral activity expressed as effective dose in leukotriene mediated anaphylaxis assay in guinea pig; type: functional; procedure, shortened: as §2
Cavia porcellus [8] = test: Effective dose to antagonize antigen induced bronchoconstrictive response (intraduodenal administration); type: functional
Procedure, shortened: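 Actively sensitized guinea pigs were pretreated with indomethacin, pyrilamine and propranolol, then given compound intraduodenally and challenged with iv ovalbumin. Inhibition of bronchoconstriction was measured. ED50 is reported with 95% CI.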

Cavia porcellus [9] = organism: Cavia porcellus; test: Compound was evaluated for its effect on LTC4 induced contractions of guinea pig peripheral lung strips; type: functional
Procedure, shortened: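 Guinea pig lung parenchymal strips were suspended in a tissue bath and contracted with 0.2 nM LTC4. IC50 was determined graphically from at least four concentrations. Results are mean ± SEM with N separate experiments, or % inhibition at the stated concentration.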

Cavia porcellus [10] = organism: Cavia porcellus; test: Compound was evaluated for its effect on histamine induced contractions of guinea pig peripheral lung strips; No significant effect up to 50 uM; type: functional
Cavia porcellus [11] = test: Effective dose to antagonize bronchoconstrictive response of LTD4 at 0.8 ug/kg (i.v.); type: functional; settings: Lung, iv
Cavia porcellus [12] = organism: Cavia porcellus; test: Compound was evaluated for its effect on LTE4 induced contractions of guinea pig peripheral lung strips; type: functional
[13] = biological target: T1, Cysteinyl leukotriene receptor 1; test: Compound was evaluated for inhibition against binding of [3H]LTD4 to Cysteinyl leukotriene D4 receptor; procedure, shortened: as §1
Cavia porcellus [14] = organism: Cavia porcellus; test: Compound was evaluated for its effect on PGF2-alpha induced contractions of guinea pig peripheral lung strips; No significant effect up to 50 uM; type: functional
Cavia porcellus [15] = organism: Cavia porcellus; test: Compound was evaluated for its effect on LTD4 induced contractions of guinea pig peripheral lung strips; type: functional
Cavia porcellus [16] = organism: Cavia porcellus; test: Compound was evaluated for its effect on methacholine induced contractions of guinea pig peripheral lung strips; No significant effect up to 50 uM; type: functional
[17] = system: Arachidonate 5-lipoxygenase (Cavia porcellus); test: Percent inhibition against 5-lipoxygenase from guinea pig polymorphonuclear […]; settings: concentration not given here
Cavia porcellus [18] = organism: Cavia porcellus; test: Half life was determined; settings: guinea pig
Cavia porcellus [19] = organism: Cavia porcellus; test: Oral activity expressed as percent inhibition in LTD4-induced wheal assay in guinea pig at 10 uM; type: functional; settings: in the assay text read “at 10 mg/kg” for “at 10 uM”; procedure, shortened: as §3
Cavia porcellus [20] = organism: Cavia porcellus; test: Oral activity expressed as percent inhibition in LTD4-induced wheal assay in guinea pig at 9 uM; type: functional; settings: in the assay text read “at 9 mg/kg” for “at 9 uM”; procedure, shortened: as §3
Cavia porcellus [21] = organism: Cavia porcellus; test: Oral activity expressed as percent inhibition in leukotriene mediated anaphylaxis assay in guinea pig at 60 uM; type: functional; settings: in the assay text read “60 mg/kg” for “60 uM”; procedure, shortened: as §2
Cavia porcellus [22] = test: Oral activity expressed as percent inhibition in LTD4-induced wheal assay in guinea pig at 18 mg/kg
Cavia porcellus [23] = organism: Cavia porcellus; test: Ability to inhibit the spasmogenic activity of LTD4 in guinea pig parenchymal strips at 10 uM; type: functional
Cavia porcellus [24] = organism: Cavia porcellus; test: Ability to inhibit the spasmogenic activity of LTC4 in guinea pig parenchymal strips at 1 uM
[25] = biological target: T2, Cysteinyl leukotriene receptor 1 (Cavia porcellus); test: Binding affinity against Cysteinyl leukotriene D4 receptor from guinea pig lung was determined using [3H]LTD4 (0.2 nM) at compound concentration of 1 uM; procedure, shortened: as §1

Row | pKi [1] | IC50 [3] [nM] | inhibition [5] [%] | inhibition [6] [%] | SMILES | other results
1 | 6.80 | 600 |  |  | CCOC(=O)CCCOc1cccc(OCc2ccc3ccccc3n2)c1 | Inhibition (Cavia porcellus [2]): 83%; ED50 (Cavia porcellus [4]): 15 mg/kg
2 |  |  | 41 | 35 | CCOC(=O)c1ccc(COc2ccc(OCCCc3nnn[nH]3)cc2)nc1 | 
3 |  |  | 4 | 25 | O=C(Nc1ccc(OCCCc2nnn[nH]2)cc1)c1ccc2ccccc2n1 | 
4 | 6.30 | 2000 |  |  | CCOC(=O)CCCOc1ccc(OCc2ccc3ccccc3n2)cc1 | 
5 |  |  | 22 | 58 | c1ccc(-c2ccc(COc3cccc(OCCCc4nnn[nH]4)c3)nc2)cc1 | 
6 | 6.94 | 200 |  |  | c1cc(OCc2ccc3ccccc3n2)cc(-c2nn[nH]n2)c1 | ED50 (Cavia porcellus [7]): 145 mg/kg
7 | 7.38 | 79 |  |  | c1cc(OCCCc2nnn[nH]2)cc(OCc2ccc3ccccc3n2)c1 | ED50 (Cavia porcellus [7]): 16 mg/kg; ED50 (Cavia porcellus [8]): 2.5 mg/kg; Kb (Cavia porcellus [9]): ~90 nM; Activity (Cavia porcellus [10]): inactive; ED50 (Cavia porcellus [11]): 1.1 mg/kg; Kb (Cavia porcellus [12]): ~90 nM; pKi [13]: 7.38; Activity (Cavia porcellus [14]): inactive; Kb (Cavia porcellus [15]): ~90 nM; Activity (Cavia porcellus [16]): inactive; inhibition [17]: 9%; half-life (Cavia porcellus [18]): ~4 h; ED50 (Cavia porcellus [4]): 6.9 mg/kg
8 | 6.27 |  |  |  | c1ccc2nc(CSc3ccc(OCCCc4nnn[nH]4)cc3)ccc2c1 | 
9 |  |  | -10 | 15 | c1cc(OCCCc2nnn[nH]2)cc(OCc2cnc3ccccc3c2)c1 | 
10 |  |  | 43 | 33 | O=C(Nc1ccc2ccccc2n1)c1ccc(OCCCc2nnn[nH]2)cc1 | 
11 |  |  |  |  | c1ccc2nc(COc3ccc(CCCCc4nnn[nH]4)cc3)ccc2c1 | Inhibition (Cavia porcellus [19]): 35%
12 | 6.62 |  | 59 |  | c1ccc2sc(COc3ccc(OCCCc4nnn[nH]4)cc3)nc2c1 | 
13 | 7.51 | 25 |  |  | c1ccc2nc(COc3ccc(SCCCc4nnn[nH]4)cc3)ccc2c1 | Inhibition (Cavia porcellus [19]): 23%
14 |  |  | 44 | 57 | c1ccc(COc2ccc(OCCCc3nnn[nH]3)cc2OCc2ccc3ccccc3n2)cc1 | 
15 | 7.51 | 19 |  |  | O=C(CCCOc1ccc(OCc2ccc3ccccc3n2)cc1)NS(=O)(=O)c1ccccc1 | Inhibition (Cavia porcellus [20]): 24%; Inhibition (Cavia porcellus [21]): 64%
16 |  |  |  |  | O=C(O)CCCOc1cccc(OCc2ccc3ccccc3n2)c1 | ED50 (Cavia porcellus [7]): 20 mg/kg; ED50 (Cavia porcellus [4]): 7.2 mg/kg
17 | 7.07 | 140 |  |  | c1cc(OCc2ccc3ccccc3n2)cc(OCc2nn[nH]n2)c1 | Inhibition (Cavia porcellus [21]): 67%; Inhibition (Cavia porcellus [22]): 18%
18 | 6.30 |  | 75 |  | c1ccc2nc(COc3ccc(OCCCc4nnn[nH]4)cc3)ncc2c1 | 
19 | 7.16 | 250 |  |  | c1ccc2nc(COc3ccc(OCCCc4nnn[nH]4)cc3)ccc2c1 | ED50 (Cavia porcellus [7]): 50 mg/kg; half-life (Cavia porcellus [18]): ~4 h; ED50 (Cavia porcellus [4]): 7 mg/kg
20 | 5.92 |  |  |  | c1ccc2nc(COCc3ccc(OCCCc4nnn[nH]4)cc3)ccc2c1 | 
21 |  |  | 22 | 30 | O=C(O)c1ccc(COc2ccc(OCCCc3nnn[nH]3)cc2)nc1 | 

Row | pKi [1] | IC50 [3] [nM] | inhibition [5] [%] | inhibition [6] [%] | SMILES | other results
22 |  |  | 9 | 48 | c1ccc(Oc2cccc(COc3cccc(OCCCc4nnn[nH]4)c3)n2)cc1 | 
23 | 7.12 | 120 |  |  | c1cc(OCCCCc2nnn[nH]2)cc(OCc2ccc3ccccc3n2)c1 | Inhibition (Cavia porcellus [7]): 64%
24 |  |  | 12 | 0 | c1cc(OCCCc2nnn[nH]2)cc(OCc2ccc3ccccc3c2)c1 | 
25 |  |  | 42 | 28 | c1ccc2[nH]c(COc3ccc(OCCCc4nnn[nH]4)cc3)nc2c1 | 
26 | 6.77 |  |  |  | Cc1cc(OCc2ccc3ccccc3n2)ccc1OCCCc1nnn[nH]1 | 
27 |  |  | -3 | 18 | O=C(NCc1ccc2ccccc2n1)c1ccc(OCCCc2nnn[nH]2)cc1 | 
28 | 5.82 |  |  |  | CCCCCC(O)c1cccc(OCc2ccc3ccccc3n2)c1 (stereo not given) [REV-5901] | 
29 |  |  |  | 45 | c1cc(OCCCc2nnn[nH]2)cc(OCc2cc3ccccc3cn2)c1 | inhibition at 10 µM (Cavia porcellus [23]): 68%
30 |  |  | 22 |  | c1ccc2c(c1)CCC(COc1ccc(OCCCc3nnn[nH]3)cc1)N2 (stereo not given) | 
31 |  |  | 9 | 12 | c1ccc(COc2cccc(OCCCc3nnn[nH]3)c2)cc1 | 
32 | 6.19 |  |  |  | Cc1cc(OCCCc2nnn[nH]2)cc(OCc2ccc3ccccc3n2)c1 | inhibition at 1 µM (Cavia porcellus [24]): 20%
33 | 5.48 |  |  |  | c1ccc(OCc2ccc3ccccc3n2)c(OCCCc2nnn[nH]2)c1 | 
34 |  |  | 50 | 48 | c1ccc(-c2cccc(COc3ccc(OCCCc4nnn[nH]4)cc3)n2)cc1 | 
35 |  |  |  |  | c1ccc2c(COc3ccc(OCCCc4nnn[nH]4)cc3)nccc2c1 | inhibition [25]: 7%
36 | 5.92 | 800 |  |  | O=C(O)CCCOc1ccc(OCc2ccc3ccccc3n2)cc1 | 
37 | 6.80 | 280 |  |  | c1ccc2nc(COc3ccc(CCc4nnn[nH]4)cc3)ccc2c1 | 
38 | 6.00 |  |  |  | c1ccc(OCc2ccc3ccccc3n2)cc1 | 
39 |  |  | 18 | 10 | c1ccc(COc2cccc(OCCCc3nnn[nH]3)c2)nc1 | 
40 | 6.62 | 250 |  |  | CCc1ccc(OCc2ccc3ccccc3n2)cc1OCCCc1nnn[nH]1 | 
41 | 6.56 | 1000 |  |  | c1ccc2nc(COc3ccc(Cc4nnn[nH]4)cc3)ccc2c1 | 
42 |  |  | 36 | 9 | c1ccc2sc(COc3ccc(OCCCc4nnn[nH]4)cc3)cc2c1 | 
